Experimental data taken from ChEMBL document CHEMBL4406804, “Discovery of a Potent Steroidal Glucocorticoid Receptor Antagonist with Enhanced Selectivity against the Progesterone and Androgen Receptors (OP-3633)” (J Med Chem, 2019).

Assays:
[1] = AUC in mini-pig at 5 mg/kg, po; type: ADME, organism-based, Sus scrofa domesticus; conditions: in vivo
[2] = Clearance in rat at 0.5 mg/kg, iv; type: ADME, organism-based; conditions: in vivo
Method in brief: (§1)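 Rat PK study. The iv dose of 0.5 mg/kg was given in 10% DMSO, 70% PEG 400 and 20% water. The oral dose of 5 mg/kg was given in 5% DMSO / 95% of 0.2% Tween 80 in 0.25% CMC, adjusted to pH 4 for one compound. Read-outs were CL, Vss, iv t1/2, F, Cmax and AUC.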

[3] = target: T1, Glucocorticoid receptor (Homo sapiens) (UniProt P04150); test: Antagonist activity at human glucocorticoid receptor expressed in CHO-K1 cells harboring firefly luciferase gene assessed as inhibition of glucocorticoid receptor activity at 0.01 to 10000 nM after 20 hrs by One-Glo luciferase reporter gene assay relative to mifepristone; type: cell-based; design: scale not given: the % may be the effect or the level left
T1 sequence (whole entry): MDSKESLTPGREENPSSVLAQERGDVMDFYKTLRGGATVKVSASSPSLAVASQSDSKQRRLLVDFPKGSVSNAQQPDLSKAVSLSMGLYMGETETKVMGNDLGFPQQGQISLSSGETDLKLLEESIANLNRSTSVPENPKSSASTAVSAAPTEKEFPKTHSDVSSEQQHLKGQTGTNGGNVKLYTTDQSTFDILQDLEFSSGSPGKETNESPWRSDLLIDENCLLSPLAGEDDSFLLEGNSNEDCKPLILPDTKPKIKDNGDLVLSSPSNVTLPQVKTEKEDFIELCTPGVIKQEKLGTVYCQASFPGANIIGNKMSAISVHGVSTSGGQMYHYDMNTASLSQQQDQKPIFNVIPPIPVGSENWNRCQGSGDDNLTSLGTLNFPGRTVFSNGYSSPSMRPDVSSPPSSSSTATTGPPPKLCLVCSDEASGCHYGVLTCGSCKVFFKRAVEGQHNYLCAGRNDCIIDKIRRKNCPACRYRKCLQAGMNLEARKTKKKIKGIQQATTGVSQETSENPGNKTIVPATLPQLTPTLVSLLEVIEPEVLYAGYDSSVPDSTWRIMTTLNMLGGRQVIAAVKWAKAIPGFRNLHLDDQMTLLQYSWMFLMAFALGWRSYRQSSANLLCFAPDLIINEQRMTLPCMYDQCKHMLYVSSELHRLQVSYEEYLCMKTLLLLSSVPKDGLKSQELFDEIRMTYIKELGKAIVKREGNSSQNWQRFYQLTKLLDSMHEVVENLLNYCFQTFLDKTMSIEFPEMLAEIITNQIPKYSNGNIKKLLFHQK
Method in brief: (§2)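 Cell-based luciferase reporter assays for GR, AR and PR, run in agonist and antagonist modes. Potency and Emax are averages of at least two determinations, reported with SD.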

[4] = target: T2, Glucocorticoid receptor (Homo sapiens, UniProt P04150); test: Antagonist activity at human glucocorticoid receptor expressed in CHO-K1 cells assessed as inhibition of glucocorticoid receptor-dexamethasone coactivator protein-protein interaction incubated for 24 hrs by bioluminescence assay; type: cell-based
T2 sequence (P04150 whole entry): T1 sequence (whole entry)

[5] = Half-life in dog at 0.5 mg/kg, iv; type: ADME, organism-based, Canis lupus familiaris; conditions: in vivo
[6] = AUC in rat at 5 mg/kg, po; type: ADME, organism-based; conditions: in vivo; method in brief: as §1
[7] = Oral bioavailability in rat at 5 mg/kg; type: ADME, organism-based; conditions: in vivo; method in brief: as §1
[8] = target: T3, Progesterone receptor (Homo sapiens, UniProt P06401); test: Antagonist activity at human progesterone receptor expressed in CHO-K1 cells harboring firefly luciferase gene after 20 hrs by One-Glo luciferase reporter gene assay; type: cell-based; method in brief: as §2
T3 sequence (P06401 whole entry): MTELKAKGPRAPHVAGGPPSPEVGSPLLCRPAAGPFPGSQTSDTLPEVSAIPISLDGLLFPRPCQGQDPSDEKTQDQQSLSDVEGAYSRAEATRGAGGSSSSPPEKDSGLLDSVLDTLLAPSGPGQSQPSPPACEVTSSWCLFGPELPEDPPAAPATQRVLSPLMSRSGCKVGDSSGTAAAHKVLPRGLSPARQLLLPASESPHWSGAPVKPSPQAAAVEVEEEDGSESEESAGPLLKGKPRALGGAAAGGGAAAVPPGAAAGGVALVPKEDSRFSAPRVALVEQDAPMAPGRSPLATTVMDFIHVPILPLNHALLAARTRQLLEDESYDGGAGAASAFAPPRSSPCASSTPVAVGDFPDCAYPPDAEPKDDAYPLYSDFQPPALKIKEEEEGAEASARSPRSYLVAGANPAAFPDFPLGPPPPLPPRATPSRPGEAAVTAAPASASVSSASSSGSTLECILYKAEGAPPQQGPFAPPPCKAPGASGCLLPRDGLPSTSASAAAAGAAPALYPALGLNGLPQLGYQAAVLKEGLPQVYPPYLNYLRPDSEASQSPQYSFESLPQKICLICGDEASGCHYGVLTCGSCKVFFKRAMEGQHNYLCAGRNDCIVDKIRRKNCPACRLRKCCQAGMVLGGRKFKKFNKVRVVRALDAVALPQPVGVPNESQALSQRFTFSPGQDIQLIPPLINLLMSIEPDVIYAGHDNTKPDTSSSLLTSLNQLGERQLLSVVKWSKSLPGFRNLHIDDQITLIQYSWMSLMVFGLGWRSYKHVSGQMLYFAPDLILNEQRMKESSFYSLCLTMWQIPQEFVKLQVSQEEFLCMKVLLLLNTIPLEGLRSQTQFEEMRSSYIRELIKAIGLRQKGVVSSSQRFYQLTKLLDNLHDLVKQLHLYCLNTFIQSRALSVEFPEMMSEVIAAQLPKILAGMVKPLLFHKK

[9] = target: Cytochrome P450 3A4 (Homo sapiens, UniProt P08684); test: Inhibition of CYP3A4 (unknown origin) using midazolam as substrate; type: ADME
[10] = Half-life in mini-pig at 0.5 mg/kg, iv; type: ADME, organism-based, Sus scrofa domesticus; conditions: in vivo
[11] = Volume of distribution at steady state in rat at 0.5 mg/kg, iv; type: ADME, organism-based; conditions: in vivo, read-out: Vdss; method in brief: as §1
[12] = Half-life in rat at 0.5 mg/kg, iv; type: ADME, organism-based; conditions: in vivo; method in brief: as §1
[13] = Oral bioavailability in mini-pig at 5 mg/kg; type: ADME, organism-based, Sus scrofa domesticus; conditions: in vivo
[14] = Toxicity in female rat assessed as effect on body weight at 250 mg/kg/day, po administered once daily via gavage for 14 days; type: organism-based; conditions: in vivo, 336 h
[15] = Toxicity in female rat assessed as effect on food consumption at 250 mg/kg/day, po administered once daily via gavage for 14 days; type: organism-based; conditions: in vivo, 336 h
[16] = Cmax in mini-pig at 5 mg/kg, po; type: ADME, organism-based, Sus scrofa domesticus; design: dose 5 mg/kg, route oral; conditions: in vivo

Cytochrome P450 3A4, sequence (P08684 whole entry): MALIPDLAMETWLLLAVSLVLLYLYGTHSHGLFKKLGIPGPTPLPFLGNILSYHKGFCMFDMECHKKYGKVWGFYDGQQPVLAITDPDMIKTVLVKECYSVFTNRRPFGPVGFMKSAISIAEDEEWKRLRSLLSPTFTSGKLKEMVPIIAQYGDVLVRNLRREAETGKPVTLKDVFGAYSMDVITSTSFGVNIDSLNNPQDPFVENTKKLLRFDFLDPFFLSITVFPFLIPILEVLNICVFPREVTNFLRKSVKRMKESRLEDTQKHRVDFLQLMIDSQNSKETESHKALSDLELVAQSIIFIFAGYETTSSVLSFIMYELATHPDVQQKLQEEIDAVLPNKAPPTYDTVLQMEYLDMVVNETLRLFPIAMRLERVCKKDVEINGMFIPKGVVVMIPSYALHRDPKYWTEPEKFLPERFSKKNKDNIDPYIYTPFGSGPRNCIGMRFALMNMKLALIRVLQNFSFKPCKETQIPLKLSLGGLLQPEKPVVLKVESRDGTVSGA

## CC#C[C@]1(O)CC[C@H]2[C@@H]3CCC4=CC(=O)CC[C@]4(C)[C@H]3[C@@H](c3ccc(N(C)C)cc3)C[C@@]21C
[1]
  AUC: 2450 ng·h/mL
[2]
  clearance: 51.7 mL/min/kg
[3]
  Activity: 100%
[4]
  IC50: 16 nM
[5]
  half-life: 16.2 h
[6]
  AUC: 1020 ng·h/mL
[7]
  bioavailability: 62%
[8]
  IC50: 1140 nM
[9]
  IC50: > 10000 nM
[10]
  half-life: 2.71 h
[11]
  Vd: 4.7 L/kg
[12]
  half-life: 1.8 h
[13]
  bioavailability: 35.9%
[14]
  Activity: Non-Toxic
[15]
  Activity: Non-Toxic
[16]
  Cmax: 249 ng/mL
